27 compounds from ChEMBL document CHEMBL4196055, “Synthesis and biological evaluation of α-santonin derivatives as anti-hepatoma agents” (Eur J Med Chem, 2018) can be followed below.

The subject of one assay is SMMC-7721. In words: Antiproliferative activity against human SMMC7721 cells after 24 hrs by CCK-8 assay. The following applies: SMMC-7721, 24 h. The assay is classed as functional, cell-based. The method in brief: (§1)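 Cells in 10% FBS medium with penicillin/streptomycin at 37 °C, 5% CO2; HepG-2 in DMEM, QGY-7703, SMMC-7721 and QSG-7701 in RPMI 1640. Seeded 2 × 10^5 cells/well, grown 24 h, then exposed to five concentrations of compound or 1% DMSO vehicle for 24 h. CCK-8 added for 1 h, absorbance read at 450 nm; IC50 derived from the 5-dose data.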

For assay [1], the system named is HepG2. Nature of the assay: Antiproliferative activity against human HepG2 cells after 24 hrs by CCK-8 assay. Format: functional, cell-based. Conditions: HepG2, 24 h. The method in brief:
as §1

The nature of assay [2]: Antiproliferative activity against human QSG7701 cells after 24 hrs by CCK-8 assay. Format: cell-based. Conditions: QSG7701, 24 h. The method in brief: as §1
The next assay deals with QGY-7703. In words: Antiproliferative activity against human QGY7703 cells after 24 hrs by CCK-8 assay. Format: functional, cell-based. Conditions: QGY-7703, 24 h. In short, it runs like this:
as §1

The test system of assay [3] is HepG2. In words: Antiproliferative activity against human HepG2 cells at 10 uM after 24 hrs by CCK-8 assay relative to control. The assay is classed as functional. In short, it runs like this: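 HepG-2 grown in DMEM with 10% FBS and penicillin/streptomycin (37 °C, 5% CO2). Seeded 2 × 10^5 cells/well for 24 h, then given a single 10 μM dose or 1% DMSO vehicle for 24 h. CCK-8 reagent for 1 h, A450 read, and percent inhibition calculated against untreated control cells.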

Each structure is given as a SMILES string.

`C=C1C(=O)O[C@@H]2C3=C(C)[C@@H](OC(=O)c4ccc(OC(F)(F)F)cc4)CC3[C@](C)(OC(C)=O)CC[C@@H]12` (stereo partly drawn): the IC50 with SMMC-7721 was 6.1 µM; with HepG2 [1], 7.54 µM; in assay [2] it was 36.8 µM; with QGY-7703, 11.3 µM. In the assay with HepG2 [3], this compound had an Activity of 69.25%.
On to `C=C1C(=O)O[C@@H]2C3=C(C)[C@@H](OC(=O)/C=C/c4ccc(C)cc4)CC3[C@](C)(OC(C)=O)CC[C@@H]12` (stereo partly drawn), for which the IC50 in the assay with SMMC-7721 is 5.06 µM; with HepG2 [1] it was 8.67 µM; in assay [2], greater than 100 µM; with QGY-7703 it was 10.6 µM. Further, in the assay with HepG2 [3], the Activity turned out to be 72.03%.
On the same counts, the results for `C=C1C(=O)O[C@@H]2C3=C(C)[C@@H](OC(=O)/C=C/c4ccc(Br)cc4)CC3[C@](C)(OC(C)=O)CC[C@@H]12` (stereo partly drawn) are 6.09 µM, 11.7 µM, 91.3 µM, 8.91 µM and 61.39%.
The compound `C=C1C(=O)O[C@@H]2C3=C(C)[C@@H](OC(=O)/C=C/c4ccc(OCC)cc4)CC3[C@](C)(OC(C)=O)CC[C@@H]12` (stereo partly drawn) came in with an Activity in the assay with HepG2 [3] of 49.75%.
Take `C=C1C(=O)O[C@@H]2C3=C(C)[C@@H](OC(=O)c4ccc(I)cc4)CC3[C@](C)(OC(C)=O)CC[C@@H]12` (stereo partly drawn): the IC50 in the assay with SMMC-7721 was found to be 4.18 µM; in the assay with HepG2 [1], 7.57 µM; in assay [2], 36.5 µM; in the assay on QGY-7703 it was 9 µM. The Activity with HepG2 [3] is given as 63.11%.
Compound `C=C1C(=O)O[C@@H]2C3=C(C)[C@@H](OC(=O)/C=C/c4ccc(SC)cc4)CC3[C@](C)(OC(C)=O)CC[C@@H]12` (stereo partly drawn) returned an Activity with HepG2 [3] of 36.24%.
Consider `C=C1C(=O)O[C@@H]2C3=C(C)[C@@H](OC(=O)c4ccc(C(C)(C)C)cc4)CC3[C@](C)(OC(C)=O)CC[C@@H]12` (stereo partly drawn), for which the IC50 with SMMC-7721 came out at 9.37 µM; in the assay with HepG2 [1], 11.1 µM; in assay [2], 48.5 µM; in the assay with QGY-7703, 5.13 µM. In the assay with HepG2 [3], this compound showed an Activity of 64.41%.
As to `C=C1C(=O)O[C@@H]2C3=C(C)[C@@H](OC(=O)c4ccc(CCCCC)cc4)CC3[C@](C)(OC(C)=O)CC[C@@H]12` (stereo partly drawn), the IC50 with SMMC-7721 was 18.7 µM; with HepG2 [1] it was 10.8 µM; in assay [2], 38.5 µM; in the assay with QGY-7703, 7.19 µM. Further, the Activity with HepG2 [3] is given as 58.08%.
Take `C=C1C(=O)O[C@@H]2C3=C(C)[C@@H](OC(=O)c4ccc(F)cc4)CC3[C@](C)(OC(C)=O)CC[C@@H]12` (stereo partly drawn): the IC50 came out at 4.97 µM with SMMC-7721, 6.2 µM with HepG2 [1], 39 µM in assay [2] and 6.78 µM in the assay with QGY-7703. In the assay with HepG2 [3], this compound yielded an Activity of 78.61%.
In the case of `C=C1C(=O)O[C@@H]2C3=C(C)[C@@H](OC(=O)c4ccc(CCCC)cc4)CC3[C@](C)(OC(C)=O)CC[C@@H]12` (stereo partly drawn), the IC50 was 7.46 µM in the assay on SMMC-7721, 10.3 µM in the assay on HepG2 [1], 45.1 µM in assay [2] and 7.2 µM in the assay on QGY-7703. The compound further displayed an Activity in the assay on HepG2 [3] of 67.53%.
Take `C=C1C(=O)O[C@@H]2C3=C(C)[C@@H](OC(=O)c4ccc(CC)cc4)CC3[C@](C)(OC(C)=O)CC[C@@H]12` (stereo partly drawn): the Activity in the assay on HepG2 [3] is given as 42.33%.
In turn, `C=C1C(=O)O[C@@H]2C3=C(C)[C@@H](OC(=O)c4ccc(C(C)C)cc4)CC3[C@](C)(OC(C)=O)CC[C@@H]12` (stereo partly drawn) had an Activity in the assay on HepG2 [3] of 37.86%.
As to `C=C1C(=O)O[C@@H]2C3=C(C)[C@@H](OC(=O)c4ccc(C#N)cc4)CC3[C@](C)(OC(C)=O)CC[C@@H]12` (stereo partly drawn), the IC50 in the assay with SMMC-7721 is 6.7 µM; with HepG2 [1] it was 9.14 µM; in assay [2] it was greater than 100 µM; in the assay on QGY-7703, 22.8 µM. In the assay with HepG2 [3], the Activity was found to be 62.58%.
`C=C1C(=O)O[C@@H]2C3=C(C)[C@@H](O)CC3[C@](C)(OC(C)=O)CC[C@@H]12` (stereo partly drawn) registered an Activity with HepG2 [3] of 32.02%.
For `C=C1C(=O)O[C@@H]2C3=C(C)[C@@H](OC(=O)c4ccc(C(F)(F)F)cc4)CC3[C@](C)(OC(C)=O)CC[C@@H]12` (stereo partly drawn), the 50% inhibitory concentration (IC50) in the assay with SMMC-7721 was determined as 5.49 µM; with HepG2 [1] it was 5.63 µM; in assay [2] it was 41.1 µM; with QGY-7703 it was 5.64 µM. In addition, the Activity with HepG2 [3] came out at 72.42%.
Regarding `C=C1C(=O)O[C@@H]2C3=C(C)[C@@H](OC(=O)c4ccc(Br)cc4)CC3[C@](C)(OC(C)=O)CC[C@@H]12` (stereo partly drawn), the IC50 in the assay with SMMC-7721 stood at 6.54 µM; in the assay on HepG2 [1], 7.41 µM; in assay [2], 51.9 µM; in the assay on QGY-7703, 13.7 µM. This compound registered an Activity with HepG2 [3] of 71.06%.
As to `C=C1C(=O)O[C@@H]2C3=C(C)[C@@H](OC(=O)/C=C/c4ccc(OC)cc4)CC3[C@](C)(OC(C)=O)CC[C@@H]12` (stereo partly drawn), the IC50 was 5.41 µM with SMMC-7721, 12.1 µM in the assay with HepG2 [1], greater than 100 µM in assay [2] and 11.8 µM in the assay with QGY-7703. In the assay with HepG2 [3], the Activity was determined as 61.14%.
On the same counts, the results for `C=C1C(=O)O[C@@H]2C3=C(C)[C@@H](OC(=O)c4ccc(CCC)cc4)CC3[C@](C)(OC(C)=O)CC[C@@H]12` (stereo partly drawn) are 6.52 µM, 10.1 µM, 34.3 µM, 8.33 µM and 62.47%.
The corresponding values for `C=C1C(=O)O[C@@H]2C3=C(C)[C@@H](OC(=O)/C=C/c4ccc(F)cc4)CC3[C@](C)(OC(C)=O)CC[C@@H]12` (stereo partly drawn) are 5.8 µM, 9.98 µM, greater than 100 µM, 12.2 µM and 67.53%.
With `C=C1C(=O)O[C@@H]2C3=C(C)[C@@H](OC(=O)/C=C/c4ccc([N+](=O)[O-])cc4)CC3[C@](C)(OC(C)=O)CC[C@@H]12` (stereo partly drawn), the Activity in the assay on HepG2 [3] was 42.67%.
In the assay with HepG2 [3], `C=C1C(=O)O[C@@H]2C3=C(C)[C@@H](OC(=O)/C=C/c4ccc(OCCC)cc4)CC3[C@](C)(OC(C)=O)CC[C@@H]12` (stereo partly drawn) gave an Activity of 47.78%.
On to `C=C1C(=O)O[C@@H]2C3=C(C)[C@@H](OC(=O)c4ccc(C)cc4)CC3[C@](C)(OC(C)=O)CC[C@@H]12` (stereo partly drawn), for which the IC50 with SMMC-7721 is 6.49 µM; in the assay with HepG2 [1], 8.52 µM; in assay [2], greater than 100 µM; with QGY-7703 it was 12.2 µM. The compound also returned an Activity with HepG2 [3] of 58.47%.
On the same counts, the results for `C=C1C(=O)O[C@@H]2C3=C(C)[C@@H](OC(=O)/C=C/c4ccccc4)CC3[C@](C)(OC(C)=O)CC[C@@H]12` (stereo partly drawn) are 6.43 µM, 16.2 µM, greater than 100 µM, 18.8 µM and 56.11%.
On the same counts, the results for `C=C1C(=O)O[C@@H]2C3=C(C)[C@@H](OC(=O)c4ccccc4)CC3[C@](C)(OC(C)=O)CC[C@@H]12` (stereo partly drawn) are 5.99 µM, 7.99 µM, greater than 100 µM, 13 µM and 68.47%.
As to `C=C1C(=O)O[C@@H]2C3=C(C)[C@@H](OC(=O)/C=C/c4ccc(C(F)(F)F)cc4)CC3[C@](C)(OC(C)=O)CC[C@@H]12` (stereo partly drawn), the IC50 was 6.12 µM in the assay with SMMC-7721, 6.79 µM in the assay with HepG2 [1], 43.3 µM in assay [2] and 12.7 µM in the assay on QGY-7703. This compound also had an Activity in the assay with HepG2 [3] of 71.14%.
In the case of `C=C1C(=O)O[C@@H]2C3=C(C)[C@@H](OC(=O)c4ccc(OC)cc4)CC3[C@](C)(OC(C)=O)CC[C@@H]12` (stereo partly drawn), the IC50 is 8.93 µM in the assay on SMMC-7721, 12.2 µM in the assay on HepG2 [1], greater than 100 µM in assay [2] and 22.3 µM in the assay with QGY-7703. The same compound had an Activity in the assay with HepG2 [3] of 53.03%.
Regarding `C=C1C(=O)O[C@@H]2C3=C(C)[C@@H](OC(=O)/C=C/c4ccc(C#N)cc4)CC3[C@](C)(OC(C)=O)CC[C@@H]12` (stereo partly drawn), the Activity with HepG2 [3] worked out at 48.53%.
